Converted amounts (≈) assume the structure as drawn. The source made the active and inactive calls. No cut-off for these calls is given here.
Key:
[1] = target: T1, Pteridine reductase 1 (Leishmania major) (UniProt Q01782); test: Inhibition of Leishmania major PTR1 at 5 uM
T1 sequence (whole entry): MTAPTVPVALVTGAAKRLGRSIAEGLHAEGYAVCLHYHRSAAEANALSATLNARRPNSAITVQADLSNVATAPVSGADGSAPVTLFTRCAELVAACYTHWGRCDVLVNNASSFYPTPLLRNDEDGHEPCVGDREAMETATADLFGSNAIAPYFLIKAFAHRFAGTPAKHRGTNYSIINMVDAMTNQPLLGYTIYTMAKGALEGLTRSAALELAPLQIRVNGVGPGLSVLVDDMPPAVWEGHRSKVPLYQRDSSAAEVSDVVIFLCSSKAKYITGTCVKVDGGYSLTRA
How it was run: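 Compounds dissolved in DMSO and screened at a single 5 μM concentration; DMSO kept below 1%. Measurements run in triplicate.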

[2] = Lipophilicity, log D of the compound in octanol buffer at pH 7.4; type: physicochemical
[3] = Solubility of the compound at pH 7.4; type: physicochemical; settings: buffer
[4] = target: T1, Pteridine reductase 1 (Leishmania major); settings: at 500 µM
[5] = target: T2, Dihydrofolate reductase (Homo sapiens) (UniProt P00374); test: Inhibition of human DHFR at 50 uM
T2 sequence (whole entry): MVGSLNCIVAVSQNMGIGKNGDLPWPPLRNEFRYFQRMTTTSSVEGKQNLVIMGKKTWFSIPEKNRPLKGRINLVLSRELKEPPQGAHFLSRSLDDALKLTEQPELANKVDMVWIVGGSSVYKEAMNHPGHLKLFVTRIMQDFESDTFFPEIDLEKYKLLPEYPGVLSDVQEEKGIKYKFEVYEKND
How it was run: (§1)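 NADPH oxidation followed at 340 nm. Compounds in DMSO, screened at a single concentration between 25 μM and 1 mM. Measurements run in triplicate.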

[6] = target: Bifunctional dihydrofolate reductase-thymidylate synthase (Leishmania major) (UniProt P07382); test: Inhibition of Leishmania major DHFR at 50 uM; how it was run: as §1
Leishmania mexicana [7] = test: Antileishmanial activity against Leishmania mexicana MHOM/BZ/84/BEL46 assessed as growth at 50 ug/ml by Alamar blue assay; type: functional
How it was run: (§2)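 Promastigotes grown in SDM-79, pH 7.3, with 15% heat-inactivated FCS at 28 C in 5% CO2, then seeded at 1 × 10^6 parasites/mL. Each compound tested alone at 50 μg/mL in duplicate as a control for the combination experiments; DMSO below 1% final. After 72 h at 28 C, Alamar Blue added for 4 h; fluorescence read at ex 530 / em 590 nm. Growth expressed as percentage of untreated cultures.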

Leishmania major [8] = test: Antileishmanial activity against Leishmania major MHOM/SU/73/5-ASKH assessed as growth at 50 ug/ml by Alamar blue assay in presence of pyrimethamine; 5-(4-chlorophenyl)-6-ethylpyrimidine-2,4-diamine DHFR inhibitor; values are per cent of control
Leishmania mexicana [9] = test: Antileishmanial activity against Leishmania mexicana MHOM/BZ/84/BEL46 assessed as growth at 50 ug/ml by Alamar blue assay in presence of pyrimethamine; 5-(4-chlorophenyl)-6-ethylpyrimidine-2,4-diamine DHFR inhibitor; values are per cent of control
Leishmania major [10] = test: Antileishmanial activity against Leishmania major MHOM/SU/73/5-ASKH assessed as growth at 50 ug/ml by Alamar blue assay; type: functional; how it was run: as §2
[11] = target: T2, Dihydrofolate reductase (Homo sapiens); test: Inhibition of human DHFR at 100 uM; how it was run: as §1
[12] = Cytotoxicity against human MRC5 cells after 72 hrs by Alamar blue assay; type: cell-based; settings: read-out: ED50
[13] = target: T2, Dihydrofolate reductase (Homo sapiens); test: Inhibition of human DHFR at 1 mM; how it was run: as §1

Chain of Bifunctional dihydrofolate reductase-thymidylate synthase (Leishmania major) (P07382 whole entry, looked up): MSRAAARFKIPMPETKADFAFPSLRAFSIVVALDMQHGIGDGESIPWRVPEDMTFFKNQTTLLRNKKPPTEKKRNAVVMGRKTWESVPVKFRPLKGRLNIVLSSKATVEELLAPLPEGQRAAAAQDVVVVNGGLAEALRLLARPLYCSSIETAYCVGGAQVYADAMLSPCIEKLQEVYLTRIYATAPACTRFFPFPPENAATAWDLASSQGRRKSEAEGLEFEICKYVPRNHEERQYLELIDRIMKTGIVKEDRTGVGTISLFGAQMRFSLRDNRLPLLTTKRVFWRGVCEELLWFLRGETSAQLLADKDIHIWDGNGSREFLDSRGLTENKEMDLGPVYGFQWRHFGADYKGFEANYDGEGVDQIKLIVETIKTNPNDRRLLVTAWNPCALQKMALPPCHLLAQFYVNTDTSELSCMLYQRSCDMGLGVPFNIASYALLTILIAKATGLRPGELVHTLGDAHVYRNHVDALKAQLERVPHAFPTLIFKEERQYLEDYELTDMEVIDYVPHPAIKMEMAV

Compound	inhibition [1]	logD [2]	solubility [3] [µM]	inhibition [4]	also measured
CCC(C)c1nnc(N)s1 (stereo not given)	inactive	1.25	22000 (≈ 3460 µg/mL)		
Nc1ccc(Cl)cc1C=O				inactive	
Nc1cc(-c2ccccc2)n[nH]1				inactive	
NCCc1ccc(-c2nnc(N)s2)cc1	inactive	-0.69	210000 (≈ 46300 µg/mL)		
Cn1ncc2cc(N)ccc21					inhibition [6]: inactive; inhibition [11]: inactive
CN(C)C1=C2C=CC=C2C(=O)C1				inactive	
NCCc1ccc(N)cc1				inactive	
Nc1nnc(-c2cccc([N+](=O)[O-])c2)s1	inactive	1.94	530 (≈ 118 µg/mL)		
CC(=O)c1cccc(O)c1				inactive	
O=Cc1ccc(O)cc1F				inactive	
C#CCn1cc(C(=O)O)c(=O)c2cc(F)c(Cl)cc21				inactive	
O=C(CO)c1ccc(Cl)cc1				inactive	
Nc1nnc(-c2cccc(NS(=O)(=O)c3ccc([N+](=O)[O-])cc3)c2)s1	inactive	2.43	19 (≈ 7.17 µg/mL)		
Cc1cc(C)cc(-c2nnc(N)s2)c1	inactive	2.95	400 (≈ 82.1 µg/mL)		
NNc1cccc(F)n1				inactive	
CCOc1ccc(-c2nnc(N)s2)cc1	inactive	2.73	440 (≈ 97.4 µg/mL)		
Cc1nnsc1SC(C)C				inactive	

Compound	inhibition [1]	logD [2]	solubility [3] [µM]	inhibition [4]	also measured
Nc1nc(-c2ccc(Cl)cc2)cs1				inactive	
COc1ccc(N2CCCC2=O)cc1				inactive	
Nc1nncs1					inhibition [13]: inactive
O=C(c1ccc(O)cc1)c1ccc(F)cc1					inhibition [5]: inactive; inhibition [6]: inactive
Nc1nnc(-c2ccncc2)s1	inactive	0.77	13000 (≈ 2320 µg/mL)		
CCn1nc(C)cc1N				inactive	
c1ccc2cnncc2c1				inactive	
Nc1cccc2c1C(=O)c1ccccc1-2				inactive	
Cn1cc(C(=O)O)c2ccccc21				inactive	
CCc1nc(N)nc(N)c1-c1ccc(Cl)cc1 [PYRIMETHAMINE]					growth, % of control at 50 µg/mL (Leishmania mexicana [7]): 102%; CC50 at 72 h [12]: 16.2 µg/mL (≈ 65.3 µM); growth, % of control at 50 µg/mL (Leishmania major [10]): 68%
Cc1ccc(-c2nnc(N)s2)cc1C	inactive	2.95	420 (≈ 86.2 µg/mL)		
OCc1ccc2[nH]ccc2c1				inactive	
Nc1nnc(-c2cccc(NS(=O)(=O)c3cccc([N+](=O)[O-])c3)c2)s1	inactive	2.36	24 (≈ 9.06 µg/mL)		
CN(C)c1ccc(C=O)cc1C#N				inactive	
Cc1cccc2cc[nH]c12				inactive	
O=c1[nH]c2c(Cl)cccc2s1				inactive	

Now from value to compound, other results behind:

inhibition [1]	logD [2]	solubility [3] [µM]	inhibition [4]	Compound	also measured
inactive	2.03	1300 (≈ 267 µg/mL)		Nc1nnc(CCc2ccccc2)s1	
			inactive	O=Cc1ccc2c(c1)CCO2	
inactive				Nc1nnc(-c2ccc3[nH]nnc3c2)s1	inhibition [5]: inactive; inhibition [6]: inactive; growth, % of control at 50 µg/mL (Leishmania mexicana [7]): 112%; growth, % of control at 50 µg/mL (Leishmania major [8]): 40.9%; growth, % of control at 50 µg/mL (Leishmania mexicana [9]): 18.2%; growth, % of control at 50 µg/mL (Leishmania major [10]): 83.5%
inactive	1.4	730 (≈ 179 µg/mL)		Nc1nnc(-c2cc(=O)c3ccccc3o2)s1	inhibition [5]: inactive; growth, % of control at 50 µg/mL (Leishmania mexicana [7]): 132%; growth, % of control at 50 µg/mL (Leishmania major [8]): 14.6%; CC50 at 72 h [12]: 43 µg/mL (≈ 175 µM); growth, % of control at 50 µg/mL (Leishmania mexicana [9]): 35.1%; growth, % of control at 50 µg/mL (Leishmania major [10]): 76%
			inactive	COc1ccc2c(c1)c(C=O)cn2C	
			inactive	Cc1ccc(C(=N)N)cc1	
inactive				O=C(CN1C(=O)c2ccccc2C1=O)Nc1nnc(CN2C(=O)c3ccccc3C2=O)s1	inhibition [5]: inactive; inhibition [6]: inactive
			inactive	CN1CCOc2cc(C=O)ccc21	
inactive	-1.74	87000 (≈ 18600 µg/mL)		Nc1nnc(CC2NC(=O)NC2=O)s1 (stereo not given)	
			inactive	CC(=O)n1cc(C=O)c2ccccc21	
inactive	0.82	13000 (≈ 2170 µg/mL)		Nc1nnc(-c2ccco2)s1	
inactive	0.22	1300 (≈ 338 µg/mL)		Nc1nnc(CN2C(=O)c3ccccc3C2=O)s1	
inactive	2.44	240 (≈ 61.4 µg/mL)		Nc1nnc(CCOc2ccc(Cl)cc2)s1	
			inactive	N#C/C=C(/N)N1CCCC1	
			inactive	O=C1Cc2ccc(F)cc2N1	
	0.44	42000 (≈ 6870 µg/mL)		Nc1nnc(CCCl)s1	
			inactive	Nc1ccc(F)c(N)c1	
			inactive	Nc1cc(O)c2ccccc2n1	
			inactive	Clc1cccc(-n2ccnc2)c1	
			inactive	Cc1cc(=O)n(C)c2ccccc12	
			inactive	Nc1ccnc2ccccc12	
			inactive	Fc1cccc(-n2ccnc2)c1	
			inactive	Cc1cccc(-c2nnn[nH]2)c1	

inhibition [1]	logD [2]	solubility [3] [µM]	inhibition [4]	Compound	also measured
			inactive	O=C(O)c1ccc2cc[nH]c2c1	
			inactive	Nc1cc(F)ccc1O	
			inactive	NC(=O)C1=C2CCCc3cccc(c32)C1=O	
			inactive	O=C1CCCN1c1ccccc1	
inactive				O=C(Nc1nnc(-c2ccncc2)s1)c1ccncc1	
			inactive	Nc1ccc(F)c(F)c1N	
inactive	1.11	1200 (≈ 287 µg/mL)		Nc1nnc(CCC(=O)c2cccs2)s1	growth, % of control at 50 µg/mL (Leishmania mexicana [7]): 96.9%; growth, % of control at 50 µg/mL (Leishmania major [8]): 17.5%; CC50 at 72 h [12]: 34.4 µg/mL (≈ 144 µM); growth, % of control at 50 µg/mL (Leishmania mexicana [9]): 27.3%; growth, % of control at 50 µg/mL (Leishmania major [10]): 85.1%
inactive	1.76	780 (≈ 193 µg/mL)		Nc1nnc(CCCC(=O)c2ccccc2)s1	
			inactive	C=CCc1cc(OC)c(O)cc1C=O	
			inactive	COc1ccc(C(C)=O)cc1CCl	
inactive	1.68	390 (≈ 78.9 µg/mL)		N#Cc1ccc(-c2nnc(N)s2)cc1	
inactive	2.2	210 (≈ 56.2 µg/mL)		Nc1nnc(CCC(=O)c2ccc(Cl)cc2)s1	inhibition [5]: inactive; inhibition [6]: inactive
inactive				Cc1ccc(C(=O)Nc2nnc(-c3ccc(C)c(C)c3)s2)cc1C	
inactive	-0.16	210000 (≈ 24200 µg/mL)		Cc1nnc(N)s1	
	0.38	2500 (≈ 546 µg/mL)		Nc1nnc(-c2ccc3nn[nH]c3c2)s1	CC50 at 72 h [12]: 51.5 µg/mL (≈ 236 µM)
			inactive	O=C(O)CCNC(=O)c1ccc([N+](=O)[O-])cc1	
			inactive	C/C(=N\N)c1ccc(C)cc1	
			inactive	CC(=O)c1ccc(C#N)s1	
			inactive	CCOc1ccc(CO)cc1	
inactive	1	3700 (≈ 767 µg/mL)		Nc1nnc([C@@H](O)c2ccccc2)s1	
			inactive	Cc1ccc(C=O)cc1F	
inactive	2.03	2000 (≈ 354 µg/mL)		Nc1nnc(-c2ccccc2)s1	
